Experimental data: ChEMBL document CHEMBL2321660, “Synthesis, characterization, and photoinduced antibacterial activity of porphyrin-type photosensitizers conjugated to the antimicrobial peptide apidaecin 1b” (J Med Chem, 2013)
Activity calls are given as the source filed them. The calls are words filed in the database; no cut-off is given here. Residues, ends and D or L forms follow the SMILES beside them. *: point of attachment. Benzoyl(4-TriPhPorphyrinyl) = O=C(c1ccc(-c2c3nc(c(-c4ccccc4)c4ccc([nH]4)c(-c4ccccc4)c4nc(c(-c5ccccc5)c5ccc2[nH]5)C=C4)C=C3)cc1)*

Key:
Escherichia coli [1] = assay: Antibacterial activity against Escherichia coli ATCC 25922 assessed as cell death at 10 uM incubated for 60 mins in dark followed by blue light illumination post compound washout; type: functional, organism-based
Outline: (§1)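 Dark incubation with PS at rt, then illumination either directly or after three PBS washes (10000g, 5 min). Survival by 10-fold serial dilution, duplicate plating on BHI agar, overnight colony count at 37 °C; dark, light-only and peptide-only controls.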

Staphylococcus aureus [2] = assay: Drug uptake in methicillin-resistant Staphylococcus aureus ATCC BAA-44 at 1.5 uM incubated for 60 mins in dark followed by flow cytometry; type: ADME, organism-based; settings: in vivo, 1 h
Outline: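 Cells treated as for photoinactivation: 60 min dark incubation with PS, unwashed or after three PBS washings. Analysed by flow cytometry for cell-associated red fluorescence instead of being illuminated.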

Escherichia coli [3] = assay: Drug uptake in Escherichia coli ATCC 25922 at 5 uM incubated for 60 mins in dark followed by flow cytometry; type: ADME, organism-based; settings: in vivo, 1 h
Outline: (§2)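 Bacterial suspensions treated as for photoinactivation (5 μM, 60 min dark incubation at rt, either unwashed or washed three times with PBS) and then analysed for cell-associated red fluorescence by flow cytometry instead of being illuminated.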

Staphylococcus aureus [4] = assay: Antibacterial activity against methicillin-resistant Staphylococcus aureus ATCC BAA-44 assessed as cell death at 0.5 uM incubated for 15 to 120 mins in dark followed by blue light illumination post compound washout; type: functional, organism-based
Outline: (§3)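 Overnight BHI-grown stationary-phase bacteria in PBS pH 7.3 at ~2 × 10⁷ cells/mL, dark-incubated with PS at rt. Then centrifuged at 10000g for 5 min and washed three times in PBS before blue light (390−460 nm, 15.2 mW/cm², 13.5 J/cm²). Survival measured as cfu from serial dilutions plated in duplicate on BHI agar.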

Staphylococcus aureus [5] = assay: Antibacterial activity against methicillin-resistant Staphylococcus aureus ATCC BAA-44 assessed as cell death at 0.5 uM incubated for 15 to 120 mins in dark followed by blue light illumination; type: functional, organism-based
Outline: (§4)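 Stationary-phase bacteria grown overnight in BHI at 37 °C, washed twice and resuspended in PBS pH 7.3 at ~2 × 10⁷ cells/mL. Dark incubation with PS at rt, unbound PS left in. Blue light (390−460 nm) at 15.2 mW/cm², 13.5 J/cm². Survivors counted as cfu from serial 10-fold dilutions plated in duplicate on BHI agar, 37 °C overnight. Dark, light-only and untreated controls.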

Staphylococcus aureus [6] = assay: Antibacterial activity against methicillin-resistant Staphylococcus aureus ATCC BAA-44 assessed as cell death at 0.5 uM incubated for 60 mins in dark followed by blue light illumination post compound washout; type: functional, organism-based; outline: as §3
Staphylococcus aureus [7] = assay: Antibacterial activity against methicillin-resistant Staphylococcus aureus ATCC BAA-44 assessed as log reduction in cell survival at 0.5 uM incubated for 60 mins in dark followed by blue light illumination; type: functional; outline: as §4
Escherichia coli [8] = assay: Antibacterial activity against Escherichia coli ATCC 25922 assessed as cell death at 10 uM incubated for 15 to 120 mins in dark followed by blue light illumination; type: functional, organism-based; outline: as §1
Escherichia coli [9] = assay: Antibacterial activity against Escherichia coli ATCC 25922 assessed as cell death at 10 uM incubated for 15 to 120 mins in dark followed by blue light illumination post compound washout; type: functional, organism-based; outline: as §1
Escherichia coli [10] = assay: Antibacterial activity against Escherichia coli ATCC 25922 assessed as cell death at 1.5 to 15 uM incubated for 60 mins in dark followed by blue light illumination post compound washout; type: functional, organism-based; outline: as §1
Escherichia coli [11] = assay: Antibacterial activity against Escherichia coli ATCC 25922 assessed as cell death at 15 uM incubated for 60 mins in dark followed by blue light illumination relative to control; type: functional; outline: as §4
Escherichia coli [12] = assay: Antibacterial activity against Escherichia coli ATCC 25922 assessed as cell death after 60 mins in dark followed by blue light illumination; type: functional, organism-based; outline: as §1
Escherichia coli [13] = assay: Drug uptake in Escherichia coli ATCC 25922 at 5 uM incubated for 60 mins in dark followed by flow cytometry post compound washout; type: ADME, organism-based; settings: in vivo, 1 h; outline: as §2
Staphylococcus aureus [14] = assay: Antibacterial activity against methicillin-resistant Staphylococcus aureus ATCC BAA-44 assessed as cell death at 10 nM incubated for 15 to 120 mins in dark followed by blue light illumination post compound washout; type: functional, organism-based; outline: as §3
Staphylococcus aureus [15] = assay: Antibacterial activity against methicillin-resistant Staphylococcus aureus ATCC BAA-44 assessed as cell death at 10 nM incubated for 15 to 120 mins in dark followed by blue light illumination; type: functional, organism-based; outline: as §4
Staphylococcus aureus [16] = assay: Antibacterial activity against methicillin-resistant Staphylococcus aureus ATCC BAA-44 assessed as cell death at 0.5 uM incubated for 60 mins in dark followed by blue light illumination; type: functional, organism-based; outline: as §4
Staphylococcus aureus [17] = assay: Antibacterial activity against methicillin-resistant Staphylococcus aureus ATCC BAA-44 assessed as cell death at 50 to 500 nM incubated for 60 mins in dark followed by blue light illumination post compound washout; type: functional, organism-based; outline: as §3
Staphylococcus aureus [18] = assay: Antibacterial activity against methicillin-resistant Staphylococcus aureus ATCC BAA-44 assessed as cell death at 50 to 500 nM incubated for 60 mins in dark followed by blue light illumination; type: functional, organism-based; outline: as §4
Staphylococcus aureus [19] = assay: Antibacterial activity against methicillin-resistant Staphylococcus aureus ATCC BAA-44 assessed as cell death at 10 uM incubated for 15 to 120 mins in dark followed by red light illumination; type: functional, organism-based
Outline: (§5)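 Cells incubated with PS in the dark at rt in PBS pH 7.3 (~2 × 10⁷ cells/mL), unbound PS not removed. Red light (600−750 nm) delivered from above at 40 mW/cm², total 36 J/cm². Viability read as cfu after 10-fold serial dilution, duplicate plating on BHI agar, overnight at 37 °C.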

Staphylococcus aureus [20] = assay: Antibacterial activity against methicillin-resistant Staphylococcus aureus ATCC BAA-44 assessed as cell death at 10 uM incubated for 15 to 120 mins in dark followed by red light illumination post compound washout; type: functional, organism-based
Outline: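 After dark incubation with PS in PBS at rt, cells pelleted at 10000g for 5 min and washed three times with PBS. Red light (600−750 nm, 40 mW/cm², 36 J/cm²). Surviving cfu counted on BHI agar plated in duplicate.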

Staphylococcus aureus [21] = assay: Antibacterial activity against methicillin-resistant Staphylococcus aureus ATCC BAA-44 assessed as cell death at 1.5 to 15 uM incubated for 60 mins in dark followed by red light illumination; type: functional, organism-based; outline: as §5
Escherichia coli [22] = assay: Antibacterial activity against Escherichia coli ATCC 25922 assessed as cell death after 60 mins in dark followed by red light illumination; type: functional, organism-based; outline: as §1
Escherichia coli [23] = assay: Antibacterial activity against Escherichia coli ATCC 25922 assessed as cell death at 5 uM incubated for 15 to 120 mins in dark followed by blue light illumination; type: functional, organism-based; outline: as §4
Escherichia coli [24] = assay: Antibacterial activity against Escherichia coli ATCC 25922 assessed as cell death at 5 uM incubated for 15 to 120 mins in dark followed by blue light illumination post compound washout; type: functional, organism-based; outline: as §3
Escherichia coli [25] = assay: Antibacterial activity against Escherichia coli ATCC 25922 assessed as log reduction at 10 uM incubated for 60 mins in dark followed by blue light illumination post compound washout relative to control; type: functional, organism-based; outline: as §3
Escherichia coli [26] = assay: Antibacterial activity against Escherichia coli ATCC 25922 assessed as cell death at 5 to 10 uM incubated for 60 mins in dark followed by blue light illumination; type: functional, organism-based; outline: as §4

CC[C@H](C)[C@H](NC(=O)[C@H](Cc1ccc(O)cc1)NC(=O)[C@@H](NC(=O)[C@@H]1CCCN1C(=O)[C@H](CCCNC(=N)N)NC(=O)[C@H](CC(N)=O)NC(=O)[C@H](CC(N)=O)NC(=O)CNC(=O)c1ccc(-c2c3nc(c(-c4ccccc4)c4ccc([nH]4)c(-c4ccccc4)c4nc(c(-c5ccccc5)c5ccc2[nH]5)C=C4)C=C3)cc1)C(C)C)C(=O)N1CCC[C@H]1C(=O)N[C@@H](CCC(N)=O)C(=O)N1CCC[C@H]1C(=O)N[C@@H](CCCNC(=N)N)C(=O)N1CCC[C@H]1C(=O)N1CCC[C@H]1C(=O)N[C@@H](Cc1cnc[nH]1)C(=O)N1CCC[C@H]1C(=O)N[C@@H](CCCNC(=N)N)C(=O)N[C@@H](CC(C)C)C(=O)O ({Benzoyl(4-TriPhPorphyrinyl)}-GNNRPVYIPQPRPPHPRL-OH)
Activity (Escherichia coli [1]): Active | Drug uptake (Staphylococcus aureus [2]): Active | Drug uptake (Escherichia coli [3]): Active | Activity (Staphylococcus aureus [4]): Active | Activity (Staphylococcus aureus [5]): Active | Activity (Staphylococcus aureus [6]): Active | FC (Staphylococcus aureus [7]): 3 | Activity (Escherichia coli [8]): Active | Activity (Escherichia coli [9]): Active | Activity (Escherichia coli [10]): Active | fold change (FC) (Escherichia coli [11]): 4 | Activity (Escherichia coli [12]): Dose-dependent effect

O=C(O)c1ccc(-c2c3nc(c(-c4ccccc4)c4ccc([nH]4)c(-c4ccccc4)c4nc(c(-c5ccccc5)c5ccc2[nH]5)C=C4)C=C3)cc1
Drug uptake (Staphylococcus aureus [2]): Active | Drug uptake (Escherichia coli [13]): Not Active | Drug uptake (Escherichia coli [3]): Not Active | Activity (Staphylococcus aureus [14]): Active | Activity (Staphylococcus aureus [15]): Active | Activity (Staphylococcus aureus [16]): Active | Activity (Staphylococcus aureus [17]): Active | Activity (Staphylococcus aureus [18]): Active | Activity (Escherichia coli [12]): inactive

COC(=O)CCCC(=O)Nc1cc2[nH]c(cc2-c2ccccc2)c2nc(ccc3[nH]c(cc3-c3ccccc3)c3nc1C(c1ccccc1)=C3)C(c1ccccc1)=C2
Activity (Staphylococcus aureus [19]): Active | Activity (Staphylococcus aureus [20]): Active | Activity (Staphylococcus aureus [21]): Active | Activity (Escherichia coli [22]): inactive

CC(C)C[C@H](NC(=O)[C@H](CCCNC(=N)N)NC(=O)[C@@H]1CCCN1C(=O)[C@H](Cc1cnc[nH]1)NC(=O)[C@@H]1CCCN1C(=O)[C@@H]1CCCN1C(=O)[C@H](CCCNC(=N)N)NC(=O)[C@@H]1CCCN1C(=O)CNC(=O)c1ccc(-c2c3nc(c(-c4ccccc4)c4ccc([nH]4)c(-c4ccccc4)c4nc(c(-c5ccccc5)c5ccc2[nH]5)C=C4)C=C3)cc1)C(=O)O ({Benzoyl(4-TriPhPorphyrinyl)}-GPRPPHPRL-OH)
Drug uptake (Staphylococcus aureus [2]): Active | Drug uptake (Escherichia coli [3]): Active | Activity (Staphylococcus aureus [4]): Active | Activity (Staphylococcus aureus [5]): Active | Activity (Staphylococcus aureus [6]): Active | FC (Staphylococcus aureus [7]): 3 | Activity (Escherichia coli [8]): Active | Activity (Escherichia coli [9]): Active | Activity (Escherichia coli [10]): Active | fold change (FC) (Escherichia coli [11]): 4 | Activity (Escherichia coli [12]): Dose-dependent effect

C[n+]1ccc(-c2c3nc(c(-c4cc[n+](C)cc4)c4ccc([nH]4)c(-c4ccc(C(=O)O)cc4)c4ccc([nH]4)c(-c4cc[n+](C)cc4)c4nc2C=C4)C=C3)cc1
Drug uptake (Staphylococcus aureus [2]): Not Active | Drug uptake (Escherichia coli [3]): Not Active | Activity (Staphylococcus aureus [4]): Active | Activity (Staphylococcus aureus [5]): Active | Activity (Staphylococcus aureus [16]): Active | Activity (Staphylococcus aureus [17]): inactive | Activity (Staphylococcus aureus [18]): Active | Activity (Escherichia coli [23]): Active | Activity (Escherichia coli [24]): Active | Activity (Escherichia coli [25]): inactive | Activity (Escherichia coli [10]): Active | Activity (Escherichia coli [26]): Active | Activity (Escherichia coli [12]): Dose-dependent effect
